According to ChEMBL document CHEMBL4368871, “Flush with a flash: natural three-component antimicrobial combinations based on S-nitrosothiols, controlled superoxide formation and "domino" reactions leading to peroxynitrite” (Medchemcomm, 2018):
Activity calls are given as the source filed them. The calls are words filed in the database; no cut-off is given here.

Legend:
Escherichia coli [1] = assay: Antimicrobial activity against Escherichia coli assessed as reduction in microbial growth measured up to 24 hrs in presence of riboflavin under day light exposure; format: functional, organism-based
Procedure, shortened: (§1)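 E. coli was exposed to riboflavin (250, 500, 1000 μM) plus the S-nitrosothiol at 250, 500 or 1000 μM. Incubation was 24 h at 37 °C under a daylight LED (0.6 Lumen). Growth was read as OD at 570 nm at 0 h and 24 h. Controls were medium plus organism, antibiotic/antifungal mix, and riboflavin or RSNO alone. Triplicates on three occasions (n = 9), one-way ANOVA.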

[2] = Induction of peroxynitrite anion generation assessed as peroxynitrite anion level in presence of riboflavin by DHR-123 indicator based spectrofluorometric method; format: functional
Procedure, shortened: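 Peroxynitrite was generated by the S-nitrosothiol with riboflavin (250, 500, 1000 μM) illuminated by a standard lamp (0.6 Lumen, 310 K), followed over 2–24 h. It was detected by oxidation of dihydrorhodamine 123 to fluorescent rhodamine 123, with excitation at 485 nm and emission at 530 nm.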

[3] = Induction of peroxynitrite anion generation assessed as peroxynitrite anion level in presence of xanthine/xanthine oxidase by DHR-123 indicator based spectrofluorometric method; format: functional
Procedure, shortened: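 Peroxynitrite was generated by the S-nitrosothiol with xanthine (400 μM) and xanthine oxidase (50 mU mL–1), the reaction being started by adding substrate or enzyme. It was quantified spectrofluorometrically by dihydrorhodamine 123 oxidation to rhodamine 123, with excitation at 485 nm and emission at 530 nm.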

Saccharomyces cerevisiae = assay: Antimicrobial activity against Saccharomyces cerevisiae assessed as microbial growth at 250 to 1000 uM measured up to 24 hrs in presence of xanthine/xanthine oxidase; format: functional
Procedure, shortened: (§2)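 Xanthine (400 μM) and xanthine oxidase (50 mU mL–1) were combined with the S-nitrosothiol at 250, 500 and 1000 μM. Growth was read as optical density at 570 nm at 0 h and after 24 h at 37 °C. Controls were medium plus organism (negative) and penicillin/streptomycin/amphotericin B (positive). Runs were in triplicate on three occasions (n = 9), analysed by one-way ANOVA.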

Steinernema feltiae [4] = assay: Nematocidal activity against Steinernema feltiae assessed as nematode viability at 250 to 1000 uM measured up to 24 hrs in presence of xanthine oxidase; format: functional
Bacillus cereus = assay: Antimicrobial activity against Bacillus cereus assessed as microbial growth at 250 to 1000 uM measured up to 24 hrs in presence of xanthine/xanthine oxidase; format: functional; procedure, shortened: as §2
Steinernema feltiae [5] = assay: Nematocidal activity against Steinernema feltiae assessed as nematode viability at 250 to 1000 uM measured up to 24 hrs in presence of xanthine/xanthine oxidase; format: functional
Candida tropicalis = assay: Antimicrobial activity against Candida tropicalis assessed as reduction in microbial growth at 250 to 1000 uM measured up to 24 hrs in presence of xanthine/xanthine oxidase; format: functional, organism-based; procedure, shortened: as §2
Escherichia coli [6] = assay: Antimicrobial activity against Escherichia coli assessed as microbial growth at 250 to 1000 uM measured up to 24 hrs in presence of riboflavin under day light exposure relative to control; format: functional; procedure, shortened: as §1
Steinernema feltiae [7] = assay: Nematocidal activity against Steinernema feltiae at 250 to 1000 uM measured under dark condition up to 24 hrs; format: functional, organism-based
Procedure, shortened: (§3)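 S. feltiae nematodes were exposed to riboflavin (500 or 1000 μM) with the S-nitrosothiol, incubated 24 h at 37 °C without light. Controls were medium plus nematodes (negative), penicillin/streptomycin/amphotericin B (positive), and 1000 μM riboflavin or RSNO alone. Triplicates on three occasions (n = 9).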

Escherichia coli [8] = assay: Dark toxicity against Escherichia coli at 250 to 1000 uM measured under dark condition up to 24 hrs; format: organism-based; conditions: in vivo
Procedure, shortened: (§4)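 E. coli was treated with the riboflavin (250, 500, 1000 μM) plus RSNO (250–1000 μM) system and incubated 24 h at 37 °C in the dark. Growth was read as OD at 570 nm at 0 and 24 h. Medium-only and antibiotic-mix controls were included, plus riboflavin and RSNO dilution controls. Triplicates on three occasions (n = 9).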

Steinernema feltiae [9] = assay: Nematocidal activity against Steinernema feltiae at 250 to 1000 uM in presence of riboflavin measured under dark condition up to 24 hrs; format: functional, organism-based; procedure, shortened: as §3
Escherichia coli [10] = assay: Dark toxicity against Escherichia coli at 250 to 1000 uM in presence of riboflavin measured up to 24 hrs; format: organism-based; conditions: in vivo; procedure, shortened: as §4

Row | Compound | Activity (Escherichia coli [1]) | Activity [2] [µM] | Activity [3] [µM] | Activity (Saccharomyces cerevisiae) | Activity (Steinernema feltiae [4]) [%] | Activity (Bacillus cereus) | Activity (Steinernema feltiae [5]) [%] | Activity (Candida tropicalis) | Activity (Escherichia coli [6]) [%] | Activity (Steinernema feltiae [7]) | Activity (Escherichia coli [8]) | Activity (Steinernema feltiae [9]) | Activity (Escherichia coli [10])
1 | CC(=O)N[C@@H](C(=O)O)C(C)(C)SN=O | Dose-dependent effect | 20.4 | 15.4 | Active | 50 | Active | <10 | inactive |  |  |  |  | 
2 | N[C@@H](CCC(=O)N[C@@H](CSN=O)C(=O)NCC(=O)O)C(=O)O [S-NITROSOGLUTATHIONE] | Dose-dependent effect | 18.9 | 17.1 | 9% | 50 | 6% | <10 | inactive | 20 | inactive | Non-Toxic | inactive | Non-Toxic
